Legend:
[1] = target: T1, Adrenergic receptor beta (Rattus norvegicus) (UniProt P18090+P10608+P26255); assay: % specific binding blocked by the compound fraction of 2.6(x10E-6) in beta adrenergic receptor from lung membranes, after serial wash; format: tissue-based
Procedure, shortened: (§1)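 Rat heart or lung membranes (ca. 500 or 150 μg protein) preincubated with compound 1 h at 30 °C, centrifuged, then washed five times (resuspend in buffer, 10 min at 30 °C, centrifuge). Residual specific (–)-[³H]dihydroalprenolol binding (5 nM, 20 min, 30 °C, 50 mM Tris/10 mM MgCl₂ pH 7.4; nonspecific defined with 10 μM (±)-alprenolol) compared with washed untreated membranes; percent inhibition, ≥2 experiments in triplicate.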

[2] = target: T1, Adrenergic receptor beta (Rattus norvegicus); assay: % specific binding blocked by the compound fraction of 2.6(x10E-6) in beta adrenergic receptor from heart membranes, after serial wash; procedure, shortened: as §1
[3] = target: T1, Adrenergic receptor beta (Rattus norvegicus); assay: % specific binding blocked by the compound fraction of 5.6 (1x10E- 5) in beta adrenergic receptor from heart membranes, after serial wash; procedure, shortened: as §1
[4] = target: T1, Adrenergic receptor beta (Rattus norvegicus); assay: % specific binding blocked by the compound fraction of 2.6 (1x10E- 5) in beta adrenergic receptor from lung membranes, after serial wash; format: tissue-based; procedure, shortened: as §1
[5] = target: T1, Adrenergic receptor beta (Rattus norvegicus); assay: % specific binding blocked by the compound fraction of 5.6 (1x10E- 5) in beta adrenergic receptor from lung membranes, after serial wash; format: tissue-based; procedure, shortened: as §1
[6] = target: T1, Adrenergic receptor beta (Rattus norvegicus); assay: % specific binding blocked by the compound fraction of 2.6 (1x10E- 5) in beta adrenergic receptor from heart membranes, after serial wash; procedure, shortened: as §1
[7] = target: T1, Adrenergic receptor beta (Rattus norvegicus); assay: % specific binding blocked by the compound fraction of 5.6(x10E-6) in beta adrenergic receptor from lung membranes, after serial wash; format: tissue-based; procedure, shortened: as §1
[8] = target: T1, Adrenergic receptor beta (Rattus norvegicus); assay: % specific binding blocked by the compound fraction of 5.6(x10E-6) in beta adrenergic receptor from heart membranes, after serial wash; procedure, shortened: as §1

Compound | Binding [1] [%] | Binding [2] [%] | Binding [3] [%] | Binding [4] [%] | Binding [5] [%] | Binding [6] [%] | Binding [7] [%] | Binding [8] [%]
C=CCc1ccccc1OCC(O)CNC(C)COCC(C)OCC(C)OCC(C)NCC(O)COc1ccccc1CC=C (configuration not stated) | 77 | 42.5 |  |  |  |  |  | 
CC(N)COCC(C)OCC(C)OCC(C)N (configuration not stated) |  |  | 0 | 0 | 0 | 0 |  | 
C=CCc1ccccc1OCC(O)CNC(C)COCC(C)OCC(C)OCC(C)N(CC(O)COc1ccccc1CC=C)CC(O)COc1ccccc1CC=C (configuration not stated) | 68 | 26 |  |  |  |  |  | 
C=CCc1ccccc1OCC(O)CNC(C)COC(C)COC(C)COCC(C)N (configuration not stated) | 14 | 3.8 |  |  |  |  | 0 | 0

Source: ChEMBL document CHEMBL1122311, “beta-Adrenergic antagonists with multiple pharmacophores: persistent blockade of receptors” (J Med Chem, 1983)
